The source made the active and inactive calls. No cut-off for these calls is given here.
Columns and labels:
[1] = molecular target: T1, Casein kinase II subunit alpha (Homo sapiens, UniProt P68400); assay: Inhibition of CK2alpha (unknown origin) assessed as residual activity at 50 uM relative to control
Summary of the method: (§1)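 Selectivity profiling against a panel of 44 human kinases. For each kinase, ATP was set to that kinase's Km. Values are residual activity in duplicate assays.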
Target sequence in this assay (P68400 whole entry, looked up): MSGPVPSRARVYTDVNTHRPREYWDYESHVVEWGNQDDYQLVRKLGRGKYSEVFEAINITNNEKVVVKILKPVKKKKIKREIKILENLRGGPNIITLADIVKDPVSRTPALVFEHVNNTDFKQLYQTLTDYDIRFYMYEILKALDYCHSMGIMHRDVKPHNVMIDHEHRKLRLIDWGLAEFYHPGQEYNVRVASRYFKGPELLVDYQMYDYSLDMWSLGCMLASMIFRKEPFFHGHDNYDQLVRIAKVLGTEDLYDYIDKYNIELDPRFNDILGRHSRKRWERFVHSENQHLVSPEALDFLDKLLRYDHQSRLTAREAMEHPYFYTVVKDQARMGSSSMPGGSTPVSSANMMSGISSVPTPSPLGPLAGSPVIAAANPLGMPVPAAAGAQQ

[2] = molecular target: T1, Casein kinase II subunit alpha; assay: Inhibition of recombinant human GST-tagged CK2alpha in presence of ATP by radiometric kinase assay
Target sequence in this assay (P68400 whole entry): as the sequence (P68400 whole entry, looked up) above

[3] = molecular target: Insulin receptor (Homo sapiens) (UniProt P06213); assay: Inhibition of activated IR (unknown origin) assessed as residual activity at 50 uM relative to control
Summary of the method: (§2)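 Profiling panel of 44 human kinases. ATP set to each kinase's Km. Run in duplicate; duplicates within 15–17% of each other.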

[4] = molecular target: Serine/threonine-protein kinase PAK 2 (Homo sapiens) (UniProt Q13177); assay: Inhibition of PAK2 (unknown origin) assessed as residual activity at 50 uM relative to control; summary of the method: as §1
[5] = molecular target: Cyclin-dependent kinase 1/cyclin B1 (Homo sapiens) (UniProt P06493+P14635); assay: Inhibition of CDK1/cyclin B (unknown origin) assessed as residual activity at 50 uM relative to control; assay type: protein-complex assay; summary of the method: as §1
[6] = molecular target: T1, Casein kinase II subunit alpha; assay: Mixed-type inhibition of recombinant human GST-tagged CK2alpha in presence of ATP by Lineweaver-Burk plot analysis
Target sequence in this assay (P68400 whole entry): as the sequence (P68400 whole entry, looked up) above

[7] = molecular target: Ephrin type-A receptor 4 (Homo sapiens) (UniProt P54764); assay: Inhibition of EPHA4 (unknown origin) assessed as residual activity at 50 uM relative to control; summary of the method: as §1
Chain of Ephrin type-A receptor 4 (Homo sapiens) (P54764 whole entry): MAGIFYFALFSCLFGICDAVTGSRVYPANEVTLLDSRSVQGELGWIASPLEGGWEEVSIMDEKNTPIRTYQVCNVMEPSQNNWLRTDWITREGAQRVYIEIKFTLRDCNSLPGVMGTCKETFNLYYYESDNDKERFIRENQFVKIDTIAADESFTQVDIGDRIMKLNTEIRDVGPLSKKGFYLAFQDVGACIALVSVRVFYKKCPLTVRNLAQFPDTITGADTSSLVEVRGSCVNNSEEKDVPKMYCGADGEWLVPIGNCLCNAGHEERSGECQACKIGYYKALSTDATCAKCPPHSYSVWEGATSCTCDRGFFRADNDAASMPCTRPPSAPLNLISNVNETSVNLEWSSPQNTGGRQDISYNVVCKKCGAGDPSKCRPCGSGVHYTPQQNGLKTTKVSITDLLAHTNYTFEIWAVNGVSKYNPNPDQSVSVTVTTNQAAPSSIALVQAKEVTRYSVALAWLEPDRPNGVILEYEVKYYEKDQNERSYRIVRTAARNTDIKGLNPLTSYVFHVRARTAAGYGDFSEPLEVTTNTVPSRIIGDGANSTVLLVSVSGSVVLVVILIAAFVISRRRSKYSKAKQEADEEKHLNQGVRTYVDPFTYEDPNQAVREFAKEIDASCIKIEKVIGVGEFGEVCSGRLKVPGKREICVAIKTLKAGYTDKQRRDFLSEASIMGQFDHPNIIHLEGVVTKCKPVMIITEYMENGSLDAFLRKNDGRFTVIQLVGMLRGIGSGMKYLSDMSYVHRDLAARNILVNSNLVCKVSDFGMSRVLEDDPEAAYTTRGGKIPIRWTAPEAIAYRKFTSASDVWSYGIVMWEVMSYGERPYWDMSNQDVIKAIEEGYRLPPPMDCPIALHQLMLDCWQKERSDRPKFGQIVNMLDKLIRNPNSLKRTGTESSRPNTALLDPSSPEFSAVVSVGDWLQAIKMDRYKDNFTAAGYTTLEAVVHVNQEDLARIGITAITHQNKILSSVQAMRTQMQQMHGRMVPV

[8] = molecular target: Casein kinase II alpha/beta (Homo sapiens) (UniProt P67870+P68400); assay: Inhibition of recombinant human GST-tagged CK2alpha2/CK2beta2 at 20 uM in presence of ATP and increasing CK2beta levels by radiometric kinase assay; assay type: protein-complex assay
Chain of Casein kinase II alpha/beta (Homo sapiens) (P67870 2-215 limits assumed): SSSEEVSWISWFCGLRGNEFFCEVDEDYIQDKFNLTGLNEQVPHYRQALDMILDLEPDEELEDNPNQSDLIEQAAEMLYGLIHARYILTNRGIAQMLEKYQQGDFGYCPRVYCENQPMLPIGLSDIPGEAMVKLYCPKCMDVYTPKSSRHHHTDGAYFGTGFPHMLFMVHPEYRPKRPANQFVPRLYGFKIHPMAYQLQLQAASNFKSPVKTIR
Chain of Casein kinase II alpha/beta (Homo sapiens) (P68400 whole entry partner): as the sequence (P68400 whole entry, looked up) above
Summary of the method: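 CK2α fixed at 150 nM and inhibitor fixed at 20 μM. CK2β was titrated at increasing concentrations and activity was read in the radiometric assay.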

[9] = molecular target: Muscle, skeletal receptor tyrosine-protein kinase (Homo sapiens) (UniProt O15146); assay: Inhibition of MUSK (unknown origin) assessed as residual activity at 50 uM relative to control; summary of the method: as §1
[10] = molecular target: Tyrosine-protein kinase Lyn (Homo sapiens) (UniProt P07948); assay: Inhibition of LYN (unknown origin) assessed as residual activity at 50 uM relative to control; summary of the method: as §1
Chain of Tyrosine-protein kinase Lyn (Homo sapiens) (P07948 2-512 limits assumed): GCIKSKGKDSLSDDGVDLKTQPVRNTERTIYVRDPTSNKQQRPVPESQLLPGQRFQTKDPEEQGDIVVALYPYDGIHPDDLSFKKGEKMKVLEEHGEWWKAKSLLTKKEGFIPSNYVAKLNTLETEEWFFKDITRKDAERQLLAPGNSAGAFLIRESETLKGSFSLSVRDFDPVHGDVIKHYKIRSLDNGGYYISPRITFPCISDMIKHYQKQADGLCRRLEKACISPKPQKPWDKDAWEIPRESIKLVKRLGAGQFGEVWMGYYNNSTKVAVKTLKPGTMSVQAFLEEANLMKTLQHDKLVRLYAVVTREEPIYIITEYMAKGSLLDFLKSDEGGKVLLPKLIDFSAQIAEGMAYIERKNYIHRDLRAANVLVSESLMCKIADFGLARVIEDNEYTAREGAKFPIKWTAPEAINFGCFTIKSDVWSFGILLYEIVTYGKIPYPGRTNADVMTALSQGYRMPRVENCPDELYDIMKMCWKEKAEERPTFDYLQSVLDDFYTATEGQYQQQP

[11] = molecular target: Inhibitor of nuclear factor kappa-B kinase subunit alpha (Homo sapiens) (UniProt O15111); assay: Inhibition of IKKalpha (unknown origin) assessed as residual activity at 50 uM relative to control; summary of the method: as §1
[12] = molecular target: 5'-AMP-activated protein kinase catalytic subunit alpha-1 (Homo sapiens) (UniProt Q13131); assay: Inhibition of AMPKalpha1 (unknown origin) assessed as residual activity at 50 uM relative to control; summary of the method: as §1
Chain of 5'-AMP-activated protein kinase catalytic subunit alpha-1 (Homo sapiens) (Q13131 whole entry, looked up): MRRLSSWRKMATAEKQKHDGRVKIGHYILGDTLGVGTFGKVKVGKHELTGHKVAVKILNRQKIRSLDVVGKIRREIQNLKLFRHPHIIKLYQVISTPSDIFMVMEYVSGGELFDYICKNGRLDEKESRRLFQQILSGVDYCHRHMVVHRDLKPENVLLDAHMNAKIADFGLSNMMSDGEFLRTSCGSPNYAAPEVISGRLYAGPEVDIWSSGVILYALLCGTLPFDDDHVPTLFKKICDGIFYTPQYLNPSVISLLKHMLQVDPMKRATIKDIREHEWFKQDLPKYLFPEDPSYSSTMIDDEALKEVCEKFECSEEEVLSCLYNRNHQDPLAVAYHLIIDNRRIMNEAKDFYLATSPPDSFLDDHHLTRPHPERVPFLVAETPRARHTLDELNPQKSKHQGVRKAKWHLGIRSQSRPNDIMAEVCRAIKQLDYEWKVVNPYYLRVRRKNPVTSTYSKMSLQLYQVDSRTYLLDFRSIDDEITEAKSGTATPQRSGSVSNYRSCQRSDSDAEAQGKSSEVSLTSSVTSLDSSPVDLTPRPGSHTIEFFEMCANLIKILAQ

[13] = molecular target: Cyclin-dependent kinase 7/ cyclin H (Homo sapiens) (UniProt P51946+P50613); assay: Inhibition of CDK7/cyclin H (unknown origin) assessed as residual activity at 50 uM relative to control; assay type: protein-complex assay; summary of the method: as §1
[14] = molecular target: Fibroblast growth factor receptor 1 (Homo sapiens) (UniProt P11362); assay: Inhibition of FGFR1 (unknown origin) assessed as residual activity at 50 uM relative to control; summary of the method: as §1
[15] = molecular target: RAC-alpha serine/threonine-protein kinase (Homo sapiens) (UniProt P31749); assay: Inhibition of PKBalpha (unknown origin) assessed as residual activity at 50 uM relative to control; summary of the method: as §2
Chain of RAC-alpha serine/threonine-protein kinase (Homo sapiens) (P31749 whole entry): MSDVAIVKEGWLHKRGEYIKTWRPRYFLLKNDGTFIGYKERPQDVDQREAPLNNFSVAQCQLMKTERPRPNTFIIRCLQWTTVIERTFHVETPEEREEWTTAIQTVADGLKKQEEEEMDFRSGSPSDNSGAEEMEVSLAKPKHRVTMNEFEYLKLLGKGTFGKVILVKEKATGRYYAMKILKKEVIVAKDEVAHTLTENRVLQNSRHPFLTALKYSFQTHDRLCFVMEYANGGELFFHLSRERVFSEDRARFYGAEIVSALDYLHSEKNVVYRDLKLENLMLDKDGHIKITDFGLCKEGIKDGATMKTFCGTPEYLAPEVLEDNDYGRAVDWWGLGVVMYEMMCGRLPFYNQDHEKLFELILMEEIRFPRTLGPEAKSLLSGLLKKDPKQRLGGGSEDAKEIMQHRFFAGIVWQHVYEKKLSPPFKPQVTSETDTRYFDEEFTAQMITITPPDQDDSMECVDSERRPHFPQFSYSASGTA

[16] = molecular target: CDK2/Cyclin A2 (Homo sapiens) (UniProt P24941+P20248); assay: Inhibition of CDK2/cyclin A (unknown origin) assessed as residual activity at 50 uM relative to control; assay type: protein-complex assay; summary of the method: as §1
[17] = molecular target: Ribosomal protein S6 kinase alpha-1 (Homo sapiens) (UniProt Q15418); assay: Inhibition of RSK1 (unknown origin) assessed as residual activity at 50 uM relative to control; summary of the method: as §2
[18] = molecular target: Homeodomain-interacting protein kinase 1 (Homo sapiens) (UniProt Q86Z02); assay: Inhibition of HIPK1 (unknown origin) assessed as residual activity at 50 uM relative to control; summary of the method: as §1
[19] = molecular target: Proto-oncogene tyrosine-protein kinase Src (Homo sapiens) (UniProt P12931); assay: Inhibition of cSRC (unknown origin) assessed as residual activity at 50 uM relative to control; summary of the method: as §2
[20] = molecular target: Serine/threonine-protein kinase Chk2 (Homo sapiens) (UniProt O96017); assay: Inhibition of CHK2 (unknown origin) assessed as residual activity at 50 uM relative to control; summary of the method: as §1
Chain of Serine/threonine-protein kinase Chk2 (Homo sapiens) (O96017 whole entry): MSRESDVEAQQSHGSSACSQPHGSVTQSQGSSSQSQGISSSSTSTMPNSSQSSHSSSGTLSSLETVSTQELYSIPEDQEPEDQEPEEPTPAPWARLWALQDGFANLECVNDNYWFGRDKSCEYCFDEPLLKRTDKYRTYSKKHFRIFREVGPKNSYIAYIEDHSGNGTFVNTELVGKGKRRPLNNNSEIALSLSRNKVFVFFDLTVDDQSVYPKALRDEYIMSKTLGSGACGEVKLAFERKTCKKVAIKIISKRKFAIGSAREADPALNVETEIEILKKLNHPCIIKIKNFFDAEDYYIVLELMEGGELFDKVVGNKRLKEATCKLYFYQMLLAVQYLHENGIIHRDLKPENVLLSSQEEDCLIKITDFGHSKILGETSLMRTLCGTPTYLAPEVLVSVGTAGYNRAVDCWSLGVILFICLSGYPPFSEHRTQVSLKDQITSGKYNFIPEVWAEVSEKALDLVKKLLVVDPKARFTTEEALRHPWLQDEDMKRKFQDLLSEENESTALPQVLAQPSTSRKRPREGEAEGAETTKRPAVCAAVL

[21] = molecular target: Tyrosine-protein kinase ABL1 (Homo sapiens) (UniProt P00519); assay: Inhibition of ABL (unknown origin) assessed as residual activity at 50 uM relative to control; summary of the method: as §1
[22] = molecular target: Homeodomain-interacting protein kinase 2 (Homo sapiens) (UniProt Q9H2X6); assay: Inhibition of HIPK2 (unknown origin) assessed as residual activity at 50 uM relative to control; summary of the method: as §1
[23] = molecular target: Serine/threonine-protein kinase STK11 (Homo sapiens) (UniProt Q15831); assay: Inhibition of LKB1 (unknown origin) assessed as residual activity at 50 uM relative to control; summary of the method: as §1
[24] = molecular target: CDK6/cyclin D3 (Homo sapiens) (UniProt P30281+Q00534); assay: Inhibition of CDK6/cyclin D3 (unknown origin) assessed as residual activity at 50 uM relative to control; assay type: protein-complex assay; summary of the method: as §1
[25] = molecular target: Protein kinase C alpha type (Homo sapiens) (UniProt P17252); assay: Inhibition of PKCalpha (unknown origin) assessed as residual activity at 50 uM relative to control; summary of the method: as §2
[26] = molecular target: Hepatocyte growth factor receptor (Homo sapiens) (UniProt P08581); assay: Inhibition of MET (unknown origin) assessed as residual activity at 50 uM relative to control; summary of the method: as §1
[27] = molecular target: Dual specificity mitogen-activated protein kinase kinase 1 (Homo sapiens) (UniProt Q02750); assay: Inhibition of MEK1 (unknown origin) assessed as residual activity at 50 uM relative to control; summary of the method: as §1
[28] = molecular target: Dual specificity tyrosine-phosphorylation-regulated kinase 2 (Homo sapiens) (UniProt Q92630); assay: Inhibition of DYRK2 (unknown origin) assessed as residual activity at 50 uM relative to control; summary of the method: as §1
[29] = molecular target: Calcium/calmodulin-dependent protein kinase type 1 (Homo sapiens) (UniProt Q14012); assay: Inhibition of CAMK1 (unknown origin) assessed as residual activity at 50 uM relative to control; summary of the method: as §1
Chain of Calcium/calmodulin-dependent protein kinase type 1 (Homo sapiens) (Q14012 whole entry, looked up): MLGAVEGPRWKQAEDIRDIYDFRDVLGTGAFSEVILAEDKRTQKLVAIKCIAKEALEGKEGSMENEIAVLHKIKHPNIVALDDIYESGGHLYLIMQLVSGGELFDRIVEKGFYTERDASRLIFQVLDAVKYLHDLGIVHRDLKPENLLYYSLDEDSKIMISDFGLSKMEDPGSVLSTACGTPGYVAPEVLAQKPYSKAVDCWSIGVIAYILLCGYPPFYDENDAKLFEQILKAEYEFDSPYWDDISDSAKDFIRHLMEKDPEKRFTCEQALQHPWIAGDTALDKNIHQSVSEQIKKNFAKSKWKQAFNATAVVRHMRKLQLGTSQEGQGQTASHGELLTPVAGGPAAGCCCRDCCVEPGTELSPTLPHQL

[30] = molecular target: Homeodomain-interacting protein kinase 3 (Homo sapiens) (UniProt Q9H422); assay: Inhibition of HIPK3 (unknown origin) assessed as residual activity at 50 uM relative to control; summary of the method: as §1
[31] = molecular target: Tyrosine-protein kinase Fyn (Homo sapiens) (UniProt P06241); assay: Inhibition of FYN (unknown origin) assessed as residual activity at 50 uM relative to control; summary of the method: as §1
[32] = molecular target: Cyclin-dependent kinase 2/cyclin E1 (Homo sapiens) (UniProt P24864+P24941); assay: Inhibition of CDK2/cyclin E (unknown origin) assessed as residual activity at 50 uM relative to control; assay type: protein-complex assay; summary of the method: as §1
[33] = molecular target: Aurora kinase A (Homo sapiens) (UniProt O14965); assay: Inhibition of aurora A (unknown origin) assessed as residual activity at 50 uM relative to control

Activity [1]: 0%
IC50 [2]: 7 µM
Activity [3]: 93%
Activity [4]: 102%
Activity [5]: 89%
Ki [6]: 1.6 µM
Activity [7]: 45%
inhibition [8]: Active
Activity [9]: 62%
Activity [10]: 104%
Activity [11]: 103%
Activity [12]: 71%
Activity [13]: 104%
Activity [14]: 97%
Activity [15]: 85%
Activity [16]: 86%
Activity [17]: 99%
Activity [18]: 97%
Activity [19]: 97%
Activity [20]: 89%
Activity [21]: 104%
Activity [22]: 83%
Activity [23]: 85%
Activity [24]: 95%
Activity [25]: 86%
Activity [26]: 102%
Activity [27]: 103%
Activity [28]: 78%
Activity [29]: 101%
Activity [30]: 98%
Activity [31]: 97%
Activity [32]: 101%
Activity [33]: 79%
SMILES: O=C(O)c1ccc(Nc2nc(-c3cccc([N+](=O)[O-])c3)cs2)cc1

From ChEMBL document CHEMBL4411337, “2-Aminothiazole Derivatives as Selective Allosteric Modulators of the Protein Kinase CK2. 1. Identification of an Allosteric Binding Site” (J Med Chem, 2019)
